This is an account of results in ChEMBL document CHEMBL1147539, “Synthesis and biological evaluation of novel, selective, nonsteroidal glucocorticoid receptor antagonists” (Bioorg Med Chem Lett, 2004).

In test [1] the target is T1, Glucocorticoid receptor (Homo sapiens, UniProt P04150).
T1 sequence (P04150 whole entry): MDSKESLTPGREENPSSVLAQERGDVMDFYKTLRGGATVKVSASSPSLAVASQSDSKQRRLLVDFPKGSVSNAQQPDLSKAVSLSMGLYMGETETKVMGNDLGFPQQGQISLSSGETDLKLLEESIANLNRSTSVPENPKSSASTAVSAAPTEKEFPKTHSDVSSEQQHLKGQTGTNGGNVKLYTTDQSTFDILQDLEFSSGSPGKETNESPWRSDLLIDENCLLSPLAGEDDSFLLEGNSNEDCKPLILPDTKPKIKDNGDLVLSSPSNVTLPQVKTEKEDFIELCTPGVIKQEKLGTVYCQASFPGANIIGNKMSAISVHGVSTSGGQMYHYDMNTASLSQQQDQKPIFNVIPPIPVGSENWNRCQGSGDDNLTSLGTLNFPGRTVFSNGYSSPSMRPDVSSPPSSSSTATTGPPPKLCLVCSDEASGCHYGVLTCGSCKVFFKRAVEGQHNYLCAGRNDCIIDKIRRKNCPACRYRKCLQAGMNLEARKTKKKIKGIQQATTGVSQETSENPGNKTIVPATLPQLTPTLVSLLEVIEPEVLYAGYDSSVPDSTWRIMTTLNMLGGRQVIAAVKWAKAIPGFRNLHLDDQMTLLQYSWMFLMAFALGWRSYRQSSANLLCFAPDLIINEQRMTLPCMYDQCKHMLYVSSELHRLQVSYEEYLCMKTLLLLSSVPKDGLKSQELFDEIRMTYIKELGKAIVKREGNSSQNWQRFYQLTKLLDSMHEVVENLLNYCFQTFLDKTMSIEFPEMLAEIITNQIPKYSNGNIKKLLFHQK

For test [2], the target named is T1, Glucocorticoid receptor. In words: Displacement of [3H]dexamethasone from human Glucocorticoid receptor (GR); Value ranges from 1273-2947 nM. The gist of the method: (§1)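 Binding to human GR; IC50 reported as the geometric mean of two experiments (three for some values), each run in duplicate, with the range of the experiments given.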
(In general: Loss of bound radioactivity is the signal in a displacement assay; it reports binding, not function.)

Test [3] deals with T1, Glucocorticoid receptor. Nature of the test: Effect on human Glucocorticoid receptor (GR) in a whole cell assay to measure functional cellular GR-antagonism (GRAF).
For test [4], the target named is T1, Glucocorticoid receptor. The source holds these as a separate data set.
In test [5] the target is T1, Glucocorticoid receptor. In words: Displacement of [3H]dexamethasone from human Glucocorticoid receptor (GR); Value ranges from 1382-1049 nM. The gist of the method:
as §1

The target in test [6] is T1, Glucocorticoid receptor. This is another data set of the same source.
In test [7] the target is T1, Glucocorticoid receptor. Nature of the test: Displacement of [3H]dexamethasone from human Glucocorticoid receptor (GR); Value ranges from 28-34 nM.
The target of test [8] is T1, Glucocorticoid receptor. The source holds these as a separate data set.
The target of test [9] is T1, Glucocorticoid receptor. In words: Displacement of [3H]dexamethasone from human Glucocorticoid receptor (GR); Value ranges from 559-1423 nM. The gist of the method:
as §1

Test [10] addresses T1, Glucocorticoid receptor. In words: Effect on functional cellular GR-antagonism (GRAF) in human Glucocorticoid receptor (GR) expressing cells. The gist of the method: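 Whole-cell functional GR antagonism measured in a genetically engineered mammalian cell line expressing GR; IC50 determined from 12-concentration compound curves.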
The target of test [11] is T1, Glucocorticoid receptor. In words: Displacement of [3H]dexamethasone from human Glucocorticoid receptor (GR); Value ranges from 9-12 nM.
In test [12] the target is T1, Glucocorticoid receptor. The source holds these as a separate data set.
For test [13], the target named is T1, Glucocorticoid receptor. Nature of the test: Displacement of [3H]dexamethasone from human Glucocorticoid receptor (GR); Value ranges from 106-131 nM.

The IC50 is the point on the concentration scale where inhibition reaches its midpoint. Low values mean greater potency, high ones weaker potency. `COc1cccc2c1-c1ccc(NS(C)(=O)=O)cc1C(c1cccnc1)O2` (stereo not drawn) registered an IC50 at Glucocorticoid receptor [1] of 460 nM.

Consider `COc1cccc2c1-c1ccc(N)cc1C(c1ccccc1)O2` (stereo not drawn), for which the concentration for half-maximal inhibition (IC50) on Glucocorticoid receptor [2] came to 1940 nM; against Glucocorticoid receptor [3] it was 2020 nM.

On Glucocorticoid receptor [4], `CCOc1ccc(CC2Oc3cccc(OC)c3-c3ccc(NS(C)(=O)=O)cc32)cc1` (stereo not drawn) displayed an IC50 of 548 nM.

Molecule `COC(=O)c1cccc2c1-c1ccc(NS(C)(=O)=O)cc1C(c1ccccc1)O2` (stereo not drawn) came in with an IC50 at Glucocorticoid receptor [5] of 1200 nM.

On to `COc1cccc2c1-c1ccc(NC(=O)c3ccccc3)cc1C(c1ccccc1)O2` (stereo not drawn), for which the IC50 against Glucocorticoid receptor [3] came to 289 nM; at Glucocorticoid receptor [6], 404 nM.

In the case of `CCOC(=O)c1cccc(C2Oc3cccc(OC)c3-c3ccc(NS(C)(=O)=O)cc32)c1` (stereo not drawn), the IC50 against Glucocorticoid receptor [3] was found to be 296 nM; at Glucocorticoid receptor [7], 31 nM.

In the case of `CS(=O)(=O)Nc1ccc2c(c1)C(c1ccccc1)Oc1cccc(-c3cccs3)c1-2` (stereo not drawn), inhibition at Glucocorticoid receptor [8] was half-maximal at 656 nM (IC50).

As to `CS(=O)(=O)Nc1ccc2c(c1)C(c1ccccc1)Oc1cccc(O)c1-2` (stereo not drawn), the half-maximal inhibitory concentration (IC50) at Glucocorticoid receptor [9] came out at 892 nM; at Glucocorticoid receptor [10], 1810 nM.

`COc1cccc2c1-c1ccc(NS(C)(=O)=O)cc1C(c1ccc(Cl)cc1)O2` (stereo not drawn): the 50% inhibitory concentration (IC50) at Glucocorticoid receptor [11] was 10 nM; at Glucocorticoid receptor [3] it was 129 nM.

On to `COc1cccc2c1-c1ccc(NCc3ccccc3)cc1C(c1ccccc1)O2` (stereo not drawn), for which the half-maximal inhibitory concentration (IC50) turned out to be 402 nM on Glucocorticoid receptor [3] and 910 nM against Glucocorticoid receptor [12].

As for `COc1cccc2c1-c1ccc(NC(C)=O)cc1C(c1ccccc1)O2` (stereo not drawn), the IC50 on Glucocorticoid receptor [13] stood at 117 nM; on Glucocorticoid receptor [3], 69 nM.
